Test results as given in ChEMBL document CHEMBL5724801, “EUbOPEN Chemogenomics Library - Multiplex” (2024).
“And” between values parts separate entries of the source, which are not always exact repeats. Identical values can stand only once.

How the values were obtained:
HEK-293T = experiment: Multiplex assay against HEK293T; type: toxicity, cell-based; settings: human
In short: (§1)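 Tubulin, mitochondrial-mass and membrane-permeability phenotypes are per cents of healthy-nucleus cells. Cells were gated by CellPathfinder machine learning into Hoechst high-intensity objects or normal cells, normal cells into healthy, pyknosed or fragmented nuclei, and pyknosed cells into mitotic or apoptotic. Before that, live cells stained at seeding with Hoechst33342, BioTracker Green Microtubule Cytoskeleton Dye, MitoTracker Red and Annexin V Alexa Fluor 680 were imaged on a CQ1 microscope at 37°C and 5% CO2 after compound addition.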

U2OS = experiment: Multiplex assay against U2OS; type: toxicity, cell-based; settings: human; in short: as §1
[1] = 12 h, 1 µM, compound concentration 1 uM
[2] = 12 h, 10 µM, compound concentration 10 uM
[3] = 24 h, 1 µM, compound concentration 1 uM
[4] = 24 h, 10 µM, compound concentration 10 uM
[5] = 48 h, 1 µM, compound concentration 1 uM
[6] = 48 h, 10 µM, compound concentration 10 uM

Structure (SMILES): O=C(Nc1cc(C(F)(F)F)ccc1N1CCCCC1)c1ccncc1
- Population Apoptotic (%) (HEK-293T; [1]): 16.06% and 9.24%
- Population Fragmented Nuclei (%) (HEK-293T; [1]): 3.1% and 6.12%
- Population Hoechst High Intensity Objects (%) (HEK-293T; [1]): 0%
- Population Membrane Permeable-Phenotype (%) (HEK-293T; [1]): 0% and 10.53%
- Population Mitochondria Different-Phenotype (%) (HEK-293T; [1]): 30.11% and 10.53%
- Population Mitotic Cells (%) (HEK-293T; [1]): 83.94% and 90.76%
- Population Normal (%) (HEK-293T; [1]): 100%
- Population Pyknosed Nuclei (%) (HEK-293T; [1]): 42.41% and 80.95%
- Total Cell Count (HEK-293T; [1]): 323 and 147
- Population Apoptotic (%) (HEK-293T; [2]): 17.75% and 24.64%
- Population Fragmented Nuclei (%) (HEK-293T; [2]): 2.03% and 4.49%
- Population Healthy Nuclei (%) (HEK-293T; [2]): 48.84% and 17.98%
- Population Hoechst High Intensity Objects (%) (HEK-293T; [2]): 0.29% and 0%
- Population Membrane Permeable-Phenotype (%) (HEK-293T; [2]): 0% and 3.12%
- Population Mitochondria Different-Phenotype (%) (HEK-293T; [2]): 41.07% and 18.75%
- Population Mitotic Cells (%) (HEK-293T; [2]): 82.25% and 75.36%
- Population Normal (%) (HEK-293T; [2]): 99.71% and 100%
- Population Pyknosed Nuclei (%) (HEK-293T; [2]): 49.13% and 77.53%
- Population Tubulin-Different-Phenotype (%) (HEK-293T; [2]): 26.79% and 53.12%
- Total Cell Count (HEK-293T; [2]): 345 and 178
- Population Apoptotic (%) (HEK-293T; [3]): 12.5% and 17.7%
- Population Fragmented Nuclei (%) (HEK-293T; [3]): 1.79% and 1.82%
- Population Healthy Nuclei (%) (HEK-293T; [3]): 72.45% and 29.7%
- Population Hoechst High Intensity Objects (%) (HEK-293T; [3]): 0%
- Population Membrane Permeable-Phenotype (%) (HEK-293T; [3]): 1.48% and 2.04%
- Population Mitochondria Different-Phenotype (%) (HEK-293T; [3]): 13.33% and 12.24%
- Population Mitotic Cells (%) (HEK-293T; [3]): 87.5% and 82.3%
- Population Normal (%) (HEK-293T; [3]): 100%
- Population Pyknosed Nuclei (%) (HEK-293T; [3]): 25.76% and 68.48%
- Population Tubulin-Different-Phenotype (%) (HEK-293T; [3]): 11.36% and 12.24%
- Population Apoptotic (%) (HEK-293T; [4]): 30.61% and 27.07%
- Population Fragmented Nuclei (%) (HEK-293T; [4]): 1.11% and 2%
- Population Healthy Nuclei (%) (HEK-293T; [4]): 66.15% and 31.5%
- Population Hoechst High Intensity Objects (%) (HEK-293T; [4]): 0.22% and 0.5%
- Population Membrane Permeable-Phenotype (%) (HEK-293T; [4]): 1.68% and 0%
- Population Mitochondria Different-Phenotype (%) (HEK-293T; [4]): 34.01% and 33.33%
- Population Mitotic Cells (%) (HEK-293T; [4]): 69.39% and 72.93%
- Population Normal (%) (HEK-293T; [4]): 99.78% and 99.5%
- Population Pyknosed Nuclei (%) (HEK-293T; [4]): 32.74% and 66.5%
- Population Tubulin-Different-Phenotype (%) (HEK-293T; [4]): 39.39% and 14.29%
- Total Cell Count (HEK-293T; [4]): 450 and 201
- Population Apoptotic (%) (HEK-293T; [5]): 6.88% and 14.29%
- Population Fragmented Nuclei (%) (HEK-293T; [5]): 2.64% and 3.08%
- Population Healthy Nuclei (%) (HEK-293T; [5]): 85.29% and 66.08%
- Population Hoechst High Intensity Objects (%) (HEK-293T; [5]): 0%
- Population Membrane Permeable-Phenotype (%) (HEK-293T; [5]): 5.84% and 0.67%
- Population Mitochondria Different-Phenotype (%) (HEK-293T; [5]): 15.38% and 28.67%
- Population Mitotic Cells (%) (HEK-293T; [5]): 93.12% and 85.71%
- Population Normal (%) (HEK-293T; [5]): 100%
- Population Pyknosed Nuclei (%) (HEK-293T; [5]): 12.07% and 30.84%
- Population Apoptotic (%) (HEK-293T; [6]): 17.89% and 16.19%
- Population Fragmented Nuclei (%) (HEK-293T; [6]): 3.13% and 3.08%
- Population Healthy Nuclei (%) (HEK-293T; [6]): 80.83% and 56.54%
- Population Hoechst High Intensity Objects (%) (HEK-293T; [6]): 0% and 0.76%
- Population Membrane Permeable-Phenotype (%) (HEK-293T; [6]): 5.97% and 2.72%
- Population Mitochondria Different-Phenotype (%) (HEK-293T; [6]): 47.9% and 43.54%
- Population Mitotic Cells (%) (HEK-293T; [6]): 82.11% and 83.81%
- Population Normal (%) (HEK-293T; [6]): 100% and 99.24%
- Population Pyknosed Nuclei (%) (HEK-293T; [6]): 16.04% and 40.38%
- Total Cell Count (HEK-293T; [6]): 767 and 262
- Population Apoptotic (%) (U2OS; [1]): 66.67% and 37.5%
- Population Fragmented Nuclei (%) (U2OS; [1]): 2.62% and 1.94%
- Population Healthy Nuclei (%) (U2OS; [1]): 90.31% and 82.58%
- Population Hoechst High Intensity Objects (%) (U2OS; [1]): 0%
- Population Membrane Permeable-Phenotype (%) (U2OS; [1]): 1.74% and 3.12%
- Population Mitochondria Different-Phenotype (%) (U2OS; [1]): 0% and 2.34%
- Population Mitotic Cells (%) (U2OS; [1]): 33.33% and 62.5%
- Population Normal (%) (U2OS; [1]): 100%
- Population Pyknosed Nuclei (%) (U2OS; [1]): 7.07% and 15.48%
- Population Tubulin-Different-Phenotype (%) (U2OS; [1]): 1.16% and 0.78%
- Total Cell Count (U2OS; [1]): 382 and 155
- Population Apoptotic (%) (U2OS; [2]): 32.65% and 31.25%
- Population Fragmented Nuclei (%) (U2OS; [2]): 1.78% and 5.19%
- Population Healthy Nuclei (%) (U2OS; [2]): 87.31% and 74.03%
- Population Hoechst High Intensity Objects (%) (U2OS; [2]): 0%
- Population Membrane Permeable-Phenotype (%) (U2OS; [2]): 2.81% and 6.14%
- Population Mitotic Cells (%) (U2OS; [2]): 67.35% and 68.75%
- Population Normal (%) (U2OS; [2]): 100%
- Population Pyknosed Nuclei (%) (U2OS; [2]): 10.91% and 20.78%
- Population Tubulin-Different-Phenotype (%) (U2OS; [2]): 6.89% and 7.89%
- Total Cell Count (U2OS; [2]): 449 and 154
- Population Apoptotic (%) (U2OS; [3]): 24.39% and 47.37%
- Population Fragmented Nuclei (%) (U2OS; [3]): 2.34% and 1.57%
- Population Healthy Nuclei (%) (U2OS; [3]): 89.65% and 88.48%
- Population Hoechst High Intensity Objects (%) (U2OS; [3]): 0%
- Population Membrane Permeable-Phenotype (%) (U2OS; [3]): 0.65% and 1.78%
- Population Mitochondria Different-Phenotype (%) (U2OS; [3]): 0.22% and 4.73%
- Population Mitotic Cells (%) (U2OS; [3]): 75.61% and 52.63%
- Population Normal (%) (U2OS; [3]): 100%
- Population Pyknosed Nuclei (%) (U2OS; [3]): 8.01% and 9.95%
- Population Tubulin-Different-Phenotype (%) (U2OS; [3]): 1.09% and 0.59%
- Total Cell Count (U2OS; [3]): 512 and 191
